# Shown are actives, neighbours in structure and some others; about 9.4% of the full set was active somewhere.
# T cruzi repl – blocks replication of Trypanosoma cruzi. actives 1.4% (n = 300,000). inhibition, % (no concentration beside the values). AID 1885. T. cruzi beta-gal in NIH3T3, luminescence, 90 h;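 active means mean inhibition across valid replicates above about 55%, limit read from the data; inconclusive means mean below that limit but half or more replicates reach it; inactive means mean below it, under half of replicates reach it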;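 further: signal also drops with host cell toxicity which is not excluded here; 0% = plate median of DMSO wells and 100% = zero luminescence signal; higher percent means less beta-gal luminescence so fewer parasites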
#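 Incubation – ≥90 h infection period, 3 h prior cell attachment · System – NIH/3T3 fibroblasts plus reporter T. cruzi · Doses – compound pinned at 50 nL/well, DMSO · Read-out basis – percent inhibition of parasite-derived β-gal signal · Signal – luminescent β-galactosidase signal after 60 min lysis · Also added – 5000 T. cruzi trypomastigotes/well · Medium – Low-serum DMEM with 2% FBS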
# Beta apoptosis – blocks beta cell apoptosis | INS-1E cytokine-induced death, ATP luminescence, 48 h; percent of positive-control rescue, neutral wells zero | protection from apoptosis, % (test concentration not listed) | actives 0.8% (n = 300,000) | AID 435005;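 active means Every replicate reaches about 75%, or at least half do and their mean reaches it too, limit read from the data; inconclusive means At least half of replicates reach the limit but their mean does not; inactive means Under half of replicates reach the limit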;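 further: 0% = cytokine-treated negative control wells and 100% = positive control rescue; higher means more ATP so stronger rescue from cytokine killing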
# SKKanGAS inh – inhibitors of SKKanGAS S. pyogenes growth in kanamycin (SK-promoter or general growth effect); BacTiter-Glo, 6 h; inhibition, % at 7.5 µM; AID 1662; actives 1.3% (n = 300,000);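 active means mean replicate score, as percent of positive control median, at least 50; inconclusive means mean below 50 but one replicate at or above 50; inactive means mean and every replicate below 50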;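 further: strain carries kanamycin resistance gene driven by streptokinase promoter and grows in 40 µg/ml kanamycin; loss of luminescence reflects streptokinase promoter inhibition or plain growth inhibition; 0% = median of DMSO wells and 100% = positive control at its reference dose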
# CSC inhib – blocks cancer stem cells. cancer stem cell-like cells viability, luminescence. inhibition, % at 7.5 µM. actives 1.1% (n = 300,000); in the data active means inhibition above about 75%; inconclusive means no clear call, values can overlap the other calls; tested in HMLE shEcad cells
# Mdm2 MdmX PPI – disrupts the human Mdm2-MdmX interaction. SaOS-2 split-luciferase Mdm2/MdmX complementation, luminescence. inhibition, % at 8 µM. actives 3% (n = 330,000);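 active means inhibition of at least 50% at 8 µM in the primary screen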
# Target sequence (O15151 whole entry, looked up): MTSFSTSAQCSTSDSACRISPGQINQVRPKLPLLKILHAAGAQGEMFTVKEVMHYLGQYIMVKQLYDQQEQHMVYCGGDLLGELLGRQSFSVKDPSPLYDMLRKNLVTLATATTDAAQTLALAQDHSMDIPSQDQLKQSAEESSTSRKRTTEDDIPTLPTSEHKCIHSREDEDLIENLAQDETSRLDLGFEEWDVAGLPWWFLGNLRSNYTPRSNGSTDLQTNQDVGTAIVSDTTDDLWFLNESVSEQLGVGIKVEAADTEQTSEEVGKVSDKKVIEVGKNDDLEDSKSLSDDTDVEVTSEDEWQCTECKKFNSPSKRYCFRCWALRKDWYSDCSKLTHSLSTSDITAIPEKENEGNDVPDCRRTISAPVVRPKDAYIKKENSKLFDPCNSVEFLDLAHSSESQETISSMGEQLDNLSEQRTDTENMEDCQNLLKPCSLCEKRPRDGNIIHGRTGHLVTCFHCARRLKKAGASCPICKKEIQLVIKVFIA
# Target sequence (Q00987 whole entry, looked up): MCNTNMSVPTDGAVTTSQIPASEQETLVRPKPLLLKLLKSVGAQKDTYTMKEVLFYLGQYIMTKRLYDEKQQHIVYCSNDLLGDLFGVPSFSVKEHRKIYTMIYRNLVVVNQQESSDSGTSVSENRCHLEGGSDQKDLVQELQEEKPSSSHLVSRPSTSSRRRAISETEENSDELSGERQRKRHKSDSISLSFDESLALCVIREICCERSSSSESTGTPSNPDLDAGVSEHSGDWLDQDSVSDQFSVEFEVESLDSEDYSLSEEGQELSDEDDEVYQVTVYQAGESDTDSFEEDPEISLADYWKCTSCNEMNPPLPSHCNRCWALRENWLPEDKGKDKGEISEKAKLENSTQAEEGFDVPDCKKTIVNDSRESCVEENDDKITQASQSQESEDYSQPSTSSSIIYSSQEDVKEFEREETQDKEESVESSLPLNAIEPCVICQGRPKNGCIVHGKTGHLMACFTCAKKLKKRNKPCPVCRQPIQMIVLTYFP
# Lmaj promast – Leishmania major promastigote growth inhibition; Leishmania major promastigotes, resazurin fluorescence viability; inhibition, % at 10 µM; actives 9% (n = 200,000); in the data active means inhibition above about 50%;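 further: promastigotes grown with compound for 44 hours at 28 °C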
# An asterisk follows results filed as active; u = inconclusive; x = no result shown; + = active, no number.
SMILES,T cruzi repl,Beta apoptosis,SKKanGAS inh,CSC inhib,Mdm2 MdmX PPI,Lmaj promast
O=C(O)c1ccc(CSc2nc(-c3ccc(Cl)cc3)cc(C(F)(F)F)n2)cc1,-24,-2,52*,u,25,-3
Cc1ccsc1C(=O)OCC(=O)NC1CCS(=O)(=O)C1 (stereo unspecified),-6,-3,-21,4,15,-3
O=C(NCc1cccnc1)c1ccc(NC(=O)c2ccco2)cc1,-2,x,-6,0,29,1
Cc1onc(-c2ccccc2)c1C(=O)N/N=C/c1cccs1,-14,-5,-2,-9,5,x
O=C(Nc1nc(-c2ccccn2)cs1)c1ccc2c(c1)OCCO2,49,5,83*,26,-32,99*
CN1/C(=C/C=N/n2cnnc2)C(C)(C)c2ccccc21,0,-2,-7,-7,12,0
O=C(Oc1cccc2cccnc12)c1cccc(N2C(=O)C3C4CCC(C4)C3C2=O)c1 (stereo unspecified),6,79*,0,3,9,97*
O=S(=O)(c1ccc2nc(Nc3ccccc3)ccc2c1)N1CCCCC1,21,103*,-4,50,33,x
COc1ccccc1NS(=O)(=O)c1ccc(N/N=C(\C)C(C)C)c([N+](=O)[O-])c1,18,78*,2,18,-24,-1
N=C1S/C(=C\c2ccc(-c3cccc(Cl)c3)o2)C(=O)N1c1nccs1,16,72,131*,65,x,99*
CCN(CC)CC(=O)c1ccc(-c2ccccc2)cc1,-7,-1,6,1,26,18
Cc1ccc(NC(=S)N2CCC(c3ccccc3)C2)c(Cl)c1 (stereo unspecified),8,3,-8,-18,-83,13
Cc1ccc2ccc3cccnc3c2n1,u,86*,43,-10,x,x
O=C(NC1CCCCC1)c1ccc([N+](=O)[O-])o1,39,-14,24,51,29,x
CCN(CC)S(=O)(=O)c1ccc2[nH]cc(C(=O)NC3CC3)c(=O)c2c1,6,1,0,-13,23,x
Cc1ccc(C)c(NC(=O)CN(C)S(=O)(=O)c2cccc3cccnc23)c1,-10,7,1,-15,-1,x
CCOC(=O)N1CCC(N2CCCC(CO)(Cc3ccccc3C)C2)CC1 (stereo unspecified),16,-7,-8,-8,19,88*
Cc1ccc(C)c(NC(=O)CSc2nnc(NC(=O)C3CC3)s2)c1,4,-4,0,7,26,x
CC(C)=C1SC(N2CCN(Cc3ccccc3)CC2)=NC1=O,-2,x,3,-9,-18,-10
Clc1ccc(-c2ccc(CNCC3CCCO3)o2)cc1 (stereo unspecified),12,x,0,3,-5,x
CC1(c2ccc(OCC#N)cc2)C=C(c2ccc(OCC#N)cc2)n2nc(C(F)(F)F)nc2N1 (stereo unspecified),48,14,7,14,17,97*
COc1ccccc1-c1nc(C(=O)NCC2CCCO2)cc2c1[nH]c1ccccc12 (stereo unspecified),29,x,9,7,23,x
COc1ccc(CCCc2nnc(SCc3nc4ccccc4c(=O)[nH]3)n2C)c(C)c1,-13,-9,-10,1,-1,x
O=C(CSC(=S)N1CCCCC1)N1N=CCC1c1ccccc1 (stereo unspecified),7,x,4,-15,0,51*
CC1CC1C(=O)Nc1nc(-c2ccccn2)cs1 (stereo unspecified),0,-1,85*,2,20,100*
SMILES,T cruzi repl,Beta apoptosis,SKKanGAS inh,CSC inhib,Mdm2 MdmX PPI,Lmaj promast
N#C/C(=C\c1cc2c(cc1Br)OCO2)c1ccc(C(=O)O)cc1,1,-2,-6,4,3,x
COc1ccc2cc(S(=O)(=O)NCCCN3CCOCC3)ccc2c1,-7,1,-6,6,28,89*
Cc1cc(C(=O)CN2C(=O)NC3(CCCc4ccccc43)C2=O)c(C)n1Cc1ccccc1 (stereo unspecified),26,-2,1,5,33,53*
Cc1cc(C)c(OCC(=O)Nc2ccc(S(=O)(=O)N3CCCC3)cc2)c(C)c1,13,3,1,-11,19,x
O=C(C[n+]1cnn(CC(=O)c2ccc(Cl)cc2Cl)c1)c1ccc([N+](=O)[O-])cc1,7,7,93*,21,x,83*
COc1ccc(C)cc1NC(=S)NC(C)c1ccc(OC)c(OC)c1 (stereo unspecified),-7,-5,13,13,5,54*
CCN(c1nc(N)c(C(=O)N=C(N)N)nc1Cl)C(C)C,26,x,6,-3,-2,x
c1ccc2[nH]c3cc4ncnc4cc3nc2c1,6,24,-4,-9,-24,99*
COc1ccc(N2CC(C(=O)N3CCN(c4ccccc4OC)CC3)CC2=O)cc1 (stereo unspecified),-7,-1,2,x,-16,x
CCOC(=O)C1=C(CNCc2ccc(C)cc2)NC(=O)NC1c1cc(C)ccc1C (stereo unspecified),-1,1,-8,10,9,100*
COc1ccc(/[N+]([O-])=C/c2ccco2)cc1,x,-1,x,6,-23,x
COc1ccc(Cl)cc1C(=O)Nc1ccc(NC(=O)c2ccco2)cc1,6,2,7,x,10,-5
COc1ccc(Cn2ccnc2SCC(=O)NC2CCCC2)cc1,6,0,2,-7,-12,x
CSc1cccc(CN2CCC(CO)(Cc3ccccc3)CC2)c1,45,-5,4,12,7,88*
O=C(CN1CCN(C2CCCCC2)CC1)Nc1ccc(Br)cc1,11,-1,-13,36,2,88*
Cc1cc(C)c(C)c(S(=O)(=O)Nc2ccccc2C(=O)NCCCN2CCOCC2)c1C,28,1,-1,4,31,97*
COc1ccc(C(=O)N2CCN(Cc3ccc4c(c3)OCO4)CC2)cc1OC,3,3,-2,-6,-10,x
O=C(c1ccc(CSc2ccccc2)cc1)N1CCN(c2ccccc2)CC1,-7,1,7,+,-30,6
O=C1/C(=C\c2cccc([N+](=O)[O-])c2O)SC(=S)N1Cc1ccccc1,-2,7,20,35,x,x
CCOc1cc(C2Nc3ccccc3NC3=C2C(=O)CC(C)(C)C3)ccc1OC(C)=O (stereo unspecified),-3,27,4,6,-9,x
COc1cccc(/C=N/NC(=O)c2ccc([N+](=O)[O-])cc2Cl)c1O,-10,88*,13,-3,45,99*
CCc1nc2oc3cc(OC)ccc3c(=O)c2c(=O)n1Cc1ccccc1,4,5,11,-4,13,95*
COc1cc(NC(=O)c2ccccc2)ccc1NC(=O)c1cc2ccccc2o1,-6,12,3,5,44,x

# Source: PubChem (several laboratories)
